Results published in ChEMBL document CHEMBL1817564, “Recognition of HIV TAR RNA by triazole linked neomycin dimers” (Bioorg Med Chem Lett, 2011).
Active and inactive are the calls of the source. The calls are words filed in the database; no cut-off is given here.

Experiments:
Nucleic Acid [1] = experiment: Binding affinity to HIV1 TAR RNA assessed as melting temperature at HIV1 TAR RNA to compound ratio of 1 at pH 6.8 by UV thermal denaturation assay; assay type: nucleic-acid assay; conditions: Human immunodeficiency virus 1
Procedure, shortened: (§1)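 UV melting of HIV-1 TAR RNA (1 µM/strand) with ligand at 1 µM (ratio 1) in 100 mM KCl, 10 mM SC, 0.5 mM EDTA, pH 6.8. Tm taken from first-derivative plots of absorbance versus temperature; ΔTm is relative to RNA alone.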

Nucleic Acid [2] = experiment: Binding affinity to HIV1 TAR RNA assessed as change in melting temperature at HIV1 TAR RNA to compound ratio of 1 at pH 6.8 by UV thermal denaturation assay; assay type: nucleic-acid assay; conditions: Human immunodeficiency virus 1; procedure, shortened: as §1
Nucleic Acid [3] = experiment: Inhibition of HIV1 TAR RNA; assay type: nucleic-acid assay, Human immunodeficiency virus 1
Nucleic Acid [4] = experiment: Binding affinity to HIV1 TAR RNA at […] up to 3 by CD Spectroscopy; assay type: nucleic-acid assay; conditions: Human immunodeficiency virus 1
Procedure, shortened: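 CD titration of HIV TAR RNA with incremental additions of neomycin dimer, covering drug/duplex ratio (rdd) 0 to 3. Read-out is molar ellipticity.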

Nucleic Acid [5] = experiment: Binding affinity to HIV1 TAR RNA assessed as change in melting temperature at compound to TAR RNA ratio of 2 at pH 6.8 by UV thermal denaturation assay; assay type: nucleic-acid assay; conditions: Human immunodeficiency virus 1
Procedure, shortened: (§2)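 TAR RNA UV thermal denaturation in 100 mM KCl, 10 mM SC, 0.5 mM EDTA, pH 6.8, with dimer:RNA at 2:1. Tm taken from first-derivative plots.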

Nucleic Acid [6] = experiment: Binding affinity to HIV1 TAR RNA assessed as melting temperature at compound to TAR RNA ratio of 4 at pH 6.8 by UV thermal denaturation assay; assay type: nucleic-acid assay; conditions: Human immunodeficiency virus 1
Nucleic Acid [7] = experiment: Binding affinity to HIV1 TAR RNA assessed as change in melting temperature at compound to TAR RNA ratio of 4 at pH 6.8 by UV thermal denaturation assay; assay type: nucleic-acid assay; conditions: Human immunodeficiency virus 1
Nucleic Acid [8] = experiment: Binding affinity to HIV1 TAR RNA assessed as melting temperature at compound to TAR RNA ratio of 2 at pH 6.8 by UV thermal denaturation assay; assay type: nucleic-acid assay; conditions: Human immunodeficiency virus 1; procedure, shortened: as §2

Row | Tm (Nucleic Acid [1]) [°C] | ΔTm (Nucleic Acid [2]) [°C] | Structure (SMILES) | also measured
1 | 69.1 | 0.2 | NC[C@@H]1O[C@H](O[C@H]2[C@@H](O)[C@H](O[C@@H]3[C@@H](O)[C@H](N)C[C@H](N)[C@H]3O[C@H]3O[C@H](CN)[C@@H](O)[C@H](O)[C@H]3N)O[C@@H]2CO)[C@H](N)[C@@H](O)[C@@H]1O [FRAMYCETIN] | IC50 (Nucleic Acid [3]): 417 nM; Kd (Nucleic Acid [3]): < 1000 nM
2 | 78.2 | 9.3 | NC[C@@H]1O[C@H](O[C@H]2[C@@H](O)[C@H](O[C@@H]3[C@@H](O)[C@H](N)C[C@H](N)[C@H]3O[C@H]3O[C@H](CN)[C@@H](O)[C@H](O)[C@H]3N)O[C@@H]2Cn2cc(CCCc3cn(C[C@H]4O[C@@H](O[C@@H]5[C@@H](O)[C@H](N)C[C@H](N)[C@H]5O[C@H]5O[C@H](CN)[C@@H](O)[C@H](O)[C@H]5N)[C@H](O)[C@@H]4O[C@H]4O[C@@H](CN)[C@@H](O)[C@H](O)[C@H]4N)nn3)nn2)[C@H](N)[C@@H](O)[C@@H]1O | ΔTm (Nucleic Acid [5]): 11.5 °C; Tm (Nucleic Acid [6]): 81.3 °C; ΔTm (Nucleic Acid [7]): 12.4 °C; Tm (Nucleic Acid [8]): 80.4 °C
3 | 78.5 | 9.6 | NC[C@@H]1O[C@H](O[C@H]2[C@@H](O)[C@H](O[C@@H]3[C@@H](O)[C@H](N)C[C@H](N)[C@H]3O[C@H]3O[C@H](CN)[C@@H](O)[C@H](O)[C@H]3N)O[C@@H]2Cn2cc(Cc3ccc(Cc4cn(C[C@H]5O[C@@H](O[C@@H]6[C@@H](O)[C@H](N)C[C@H](N)[C@H]6O[C@H]6O[C@H](CN)[C@@H](O)[C@H](O)[C@H]6N)[C@H](O)[C@@H]5O[C@H]5O[C@@H](CN)[C@@H](O)[C@H](O)[C@H]5N)nn4)cc3)nn2)[C@H](N)[C@@H](O)[C@@H]1O | –

The next lines start with the molecule.

Row | Structure (SMILES) | Tm (Nucleic Acid [1]) [°C] | ΔTm (Nucleic Acid [2]) [°C] | also measured
4 | NC[C@@H]1O[C@H](O[C@H]2[C@@H](O)[C@H](O[C@@H]3[C@@H](O)[C@H](N)C[C@H](N)[C@H]3O[C@H]3O[C@H](CN)[C@@H](O)[C@H](O)[C@H]3N)O[C@@H]2Cn2cc(Cc3cccc(Cc4cn(C[C@H]5O[C@@H](O[C@@H]6[C@@H](O)[C@H](N)C[C@H](N)[C@H]6O[C@H]6O[C@H](CN)[C@@H](O)[C@H](O)[C@H]6N)[C@H](O)[C@@H]5O[C@H]5O[C@@H](CN)[C@@H](O)[C@H](O)[C@H]5N)nn4)c3)nn2)[C@H](N)[C@@H](O)[C@@H]1O | 78.2 | 9.3 | –
5 | C/C(CCc1cn(C[C@H]2O[C@@H](O[C@@H]3[C@@H](O)[C@H](N)C[C@H](N)[C@H]3O[C@H]3O[C@H](CN)[C@@H](O)[C@H](O)[C@H]3N)[C@H](O)[C@@H]2O[C@H]2O[C@@H](CN)[C@@H](O)[C@H](O)[C@H]2N)nn1)=C(/C)CCc1cn(C[C@H]2O[C@@H](O[C@@H]3[C@@H](O)[C@H](N)C[C@H](N)[C@H]3O[C@H]3O[C@H](CN)[C@@H](O)[C@H](O)[C@H]3N)[C@H](O)[C@@H]2O[C@H]2O[C@@H](CN)[C@@H](O)[C@H](O)[C@H]2N)nn1 | 76.4 | 7.6 | –
6 | NC[C@@H]1O[C@H](O[C@H]2[C@@H](O)[C@H](O[C@@H]3[C@@H](O)[C@H](N)C[C@H](N)[C@H]3O[C@H]3O[C@H](CN)[C@@H](O)[C@H](O)[C@H]3N)O[C@@H]2Cn2cc(COCc3cn(C[C@H]4O[C@@H](O[C@@H]5[C@@H](O)[C@H](N)C[C@H](N)[C@H]5O[C@H]5O[C@H](CN)[C@@H](O)[C@H](O)[C@H]5N)[C@H](O)[C@@H]4O[C@H]4O[C@@H](CN)[C@@H](O)[C@H](O)[C@H]4N)nn3)nn2)[C@H](N)[C@@H](O)[C@@H]1O | 79.1 | 10.2 | Activity (Nucleic Acid [4]): Active
7 | NC[C@@H]1O[C@H](O[C@H]2[C@@H](O)[C@H](O[C@@H]3[C@@H](O)[C@H](N)C[C@H](N)[C@H]3O[C@H]3O[C@H](CN)[C@@H](O)[C@H](O)[C@H]3N)O[C@@H]2Cn2cc(COCCCCCCCCCCCCOCc3cn(C[C@H]4O[C@@H](O[C@@H]5[C@@H](O)[C@H](N)C[C@H](N)[C@H]5O[C@H]5O[C@H](CN)[C@@H](O)[C@H](O)[C@H]5N)[C@H](O)[C@@H]4O[C@H]4O[C@@H](CN)[C@@H](O)[C@H](O)[C@H]4N)nn3)nn2)[C@H](N)[C@@H](O)[C@@H]1O | 72.1 | 3.3 | –
8 | NC[C@@H]1O[C@H](O[C@H]2[C@@H](O)[C@H](O[C@@H]3[C@@H](O)[C@H](N)C[C@H](N)[C@H]3O[C@H]3O[C@H](CN)[C@@H](O)[C@H](O)[C@H]3N)O[C@@H]2Cn2cc(COCCCCCCCCOCc3cn(C[C@H]4O[C@@H](O[C@@H]5[C@@H](O)[C@H](N)C[C@H](N)[C@H]5O[C@H]5O[C@H](CN)[C@@H](O)[C@H](O)[C@H]5N)[C@H](O)[C@@H]4O[C@H]4O[C@@H](CN)[C@@H](O)[C@H](O)[C@H]4N)nn3)nn2)[C@H](N)[C@@H](O)[C@@H]1O | 74.3 | 5.4 | –
9 | NC[C@@H]1O[C@H](O[C@H]2[C@@H](O)[C@H](O[C@@H]3[C@@H](O)[C@H](N)C[C@H](N)[C@H]3O[C@H]3O[C@H](CN)[C@@H](O)[C@H](O)[C@H]3N)O[C@@H]2Cn2cc(CCCCc3cn(C[C@H]4O[C@@H](O[C@@H]5[C@@H](O)[C@H](N)C[C@H](N)[C@H]5O[C@H]5O[C@H](CN)[C@@H](O)[C@H](O)[C@H]5N)[C@H](O)[C@@H]4O[C@H]4O[C@@H](CN)[C@@H](O)[C@H](O)[C@H]4N)nn3)nn2)[C@H](N)[C@@H](O)[C@@H]1O | 77.1 | 8.2 | –
10 | NC[C@@H]1O[C@H](O[C@H]2[C@@H](O)[C@H](O[C@@H]3[C@@H](O)[C@H](N)C[C@H](N)[C@H]3O[C@H]3O[C@H](CN)[C@@H](O)[C@H](O)[C@H]3N)O[C@@H]2Cn2cc(CCCCCCc3cn(C[C@H]4O[C@@H](O[C@@H]5[C@@H](O)[C@H](N)C[C@H](N)[C@H]5O[C@H]5O[C@H](CN)[C@@H](O)[C@H](O)[C@H]5N)[C@H](O)[C@@H]4O[C@H]4O[C@@H](CN)[C@@H](O)[C@H](O)[C@H]4N)nn3)nn2)[C@H](N)[C@@H](O)[C@@H]1O | 74.9 | 6.1 | –
